Measurements as given in ChEMBL document CHEMBL1687776, “Origin and molecular evolution of the determinant of methicillin resistance in staphylococci” (2010).
≈ marks a conversion by molar mass, not a printed value.

Key:
Staphylococcus vitulinus [1] = assay: Antibacterial activity against mecA-negative Staphylococcus vitulinus SVMN14 by agar dilution method; format: functional; conditions: Mammaliicoccus vitulinus
In short: (§1)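 MIC by agar dilution on Mueller-Hinton agar per CLSI guidance; resistance judged against CLSI breakpoints. Strains were animal or food isolates (type strains for S. sciuri subspecies), typed by hsp60 and/or sodA sequencing; mecA homologue carriage checked by PCR with degenerate primers. Agents tested: oxacillin, ampicillin, ceftizoxime, ceftriaxone, cefoxitin.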

Staphylococcus vitulinus [2] = assay: Antibacterial activity against mecA-negative Staphylococcus vitulinus SVMN10 by agar dilution method; format: functional; conditions: Mammaliicoccus vitulinus
In short: (§2)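 MIC by agar dilution on Mueller-Hinton agar following CLSI guidelines. Resistance was assigned using CLSI breakpoints. Agents tested were oxacillin, ampicillin, ceftizoxime, ceftriaxone and cefoxitin. Strains were from animal or food sources and identified by hsp60 and/or sodA sequencing. mecA absence was assessed by PCR with degenerate primers for mecA and its homologues.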

Mammaliicoccus lentus = assay: Antibacterial activity against mecA-negative Staphylococcus lentus ATCC 29070T by agar dilution method; format: functional; in short: as §2
[3] = Antibacterial activity against methicillin-resistant mecA-positive Staphylococcus sciuri subsp. sciuri ATCC 29062T by agar dilution method; format: functional; conditions: Mammaliicoccus sciuri; in short: as §1
Staphylococcus vitulinus [4] = assay: Antibacterial activity against mecA-negative Staphylococcus vitulinus SVMN02 by agar dilution method; format: functional; conditions: Mammaliicoccus vitulinus; in short: as §1
[5] = tested on: Staphylococcus fleurettii; assay: Antibacterial activity against methicillin-resistant mecA-positive Staphylococcus fleurettii SFMP03 by agar dilution method; format: functional; conditions: Mammaliicoccus fleurettii; in short: as §1
[6] = tested on: Staphylococcus fleurettii; assay: Antibacterial activity against methicillin-resistant mecA-positive Staphylococcus fleurettii SFMP06 by agar dilution method; format: functional; conditions: Mammaliicoccus fleurettii; in short: as §1
Staphylococcus vitulinus [7] = assay: Antibacterial activity against mecA-negative Staphylococcus vitulinus SVMN03 by agar dilution method; format: functional; conditions: Mammaliicoccus vitulinus; in short: as §2
Staphylococcus vitulinus [8] = assay: Antibacterial activity against mecA-negative Staphylococcus vitulinus SVMN13 by agar dilution method; format: functional; conditions: Mammaliicoccus vitulinus; in short: as §2
[9] = tested on: Staphylococcus fleurettii; assay: Antibacterial activity against mecA-negative Staphylococcus fleurettii SFMN02 by agar dilution method; format: functional; conditions: Mammaliicoccus fleurettii; in short: as §2
Staphylococcus vitulinus [10] = assay: Antibacterial activity against mecA-negative Staphylococcus vitulinus SVMN08 by agar dilution method; format: functional; conditions: Mammaliicoccus vitulinus; in short: as §2
Staphylococcus vitulinus [11] = assay: Antibacterial activity against methicillin-resistant mecA-positive Staphylococcus vitulinus SVMP02 by agar dilution method; format: functional; conditions: Mammaliicoccus vitulinus; in short: as §1
Staphylococcus vitulinus [12] = assay: Antibacterial activity against mecA-negative Staphylococcus vitulinus SVMN05 by agar dilution method; format: functional; conditions: Mammaliicoccus vitulinus; in short: as §1
Staphylococcus vitulinus [13] = assay: Antibacterial activity against mecA-negative Staphylococcus vitulinus SVMN09 by agar dilution method; format: functional; conditions: Mammaliicoccus vitulinus; in short: as §1
Staphylococcus vitulinus [14] = assay: Antibacterial activity against mecA-negative Staphylococcus vitulinus SVMN06 by agar dilution method; format: functional; conditions: Mammaliicoccus vitulinus; in short: as §1
Staphylococcus vitulinus [15] = assay: Antibacterial activity against mecA-negative Staphylococcus vitulinus SVMN07 by agar dilution method; format: functional; conditions: Mammaliicoccus vitulinus; in short: as §1
[16] = Antibacterial activity against mecA-positive Staphylococcus sciuri subsp. carnaticus ATCC 700058T by agar dilution method; conditions: Mammaliicoccus sciuri
Staphylococcus vitulinus [17] = assay: Antibacterial activity against methicillin-resistant mecA-positive Staphylococcus vitulinus SVMP03 by agar dilution method; format: functional; conditions: Mammaliicoccus vitulinus; in short: as §1
[18] = Antibacterial activity against methicillin-resistant mecA-positive Staphylococcus sciuri subsp. rodentium ATCC 700061T by agar dilution method; format: functional; conditions: Mammaliicoccus sciuri; in short: as §1
Staphylococcus vitulinus [19] = assay: Antibacterial activity against mecA-negative Staphylococcus vitulinus SVMN04 by agar dilution method; format: functional; conditions: Mammaliicoccus vitulinus; in short: as §1
[20] = tested on: Staphylococcus fleurettii; assay: Antibacterial activity against methicillin-resistant mecA-positive Staphylococcus fleurettii SFMP04 by agar dilution method; format: functional; conditions: Mammaliicoccus fleurettii; in short: as §1
Staphylococcus vitulinus [21] = assay: Antibacterial activity against methicillin-resistant mecA-positive Staphylococcus vitulinus SVMP05 by agar dilution method; format: functional; conditions: Mammaliicoccus vitulinus; in short: as §1
Staphylococcus vitulinus [22] = assay: Antibacterial activity against methicillin-resistant mecA-positive Staphylococcus vitulinus SVMP06 by agar dilution method; format: functional; conditions: Mammaliicoccus vitulinus; in short: as §1
Staphylococcus vitulinus [23] = assay: Antibacterial activity against mecA-negative Staphylococcus vitulinus SVMN12 by agar dilution method; format: functional; conditions: Mammaliicoccus vitulinus; in short: as §1
[24] = tested on: Staphylococcus fleurettii; assay: Antibacterial activity against methicillin-resistant mecA-positive Staphylococcus fleurettii SFMP08 by agar dilution method; format: functional; conditions: Mammaliicoccus fleurettii; in short: as §1
Staphylococcus vitulinus [25] = assay: Antibacterial activity against mecA-negative Staphylococcus vitulinus SVMN11 by agar dilution method; format: functional; conditions: Mammaliicoccus vitulinus; in short: as §1
Staphylococcus vitulinus [26] = assay: Antibacterial activity against methicillin-resistant mecA-positive Staphylococcus vitulinus SVMP04 by agar dilution method; format: functional; conditions: Mammaliicoccus vitulinus; in short: as §1
[27] = tested on: Staphylococcus fleurettii; assay: Antibacterial activity against methicillin-resistant mecA-positive Staphylococcus fleurettii SFMP01(CCUG 43834T) by agar dilution method; format: functional; conditions: Mammaliicoccus fleurettii; in short: as §1
Staphylococcus vitulinus [28] = assay: Antibacterial activity against methicillin-resistant mecA-positive Staphylococcus vitulinus SVMP01 by agar dilution method; format: functional; conditions: Mammaliicoccus vitulinus; in short: as §1
[29] = tested on: Staphylococcus fleurettii; assay: Antibacterial activity against mecA-negative Staphylococcus fleurettii SFMN01 by agar dilution method; format: functional; conditions: Mammaliicoccus fleurettii; in short: as §2
[30] = tested on: Staphylococcus fleurettii; assay: Antibacterial activity against methicillin-resistant mecA-positive Staphylococcus fleurettii SFMP05 by agar dilution method; format: functional; conditions: Mammaliicoccus fleurettii; in short: as §1
[31] = tested on: Staphylococcus fleurettii; assay: Antibacterial activity against methicillin-resistant mecA-positive Staphylococcus fleurettii SFMP07 by agar dilution method; format: functional; conditions: Mammaliicoccus fleurettii; in short: as §1
[32] = tested on: Staphylococcus fleurettii; assay: Antibacterial activity against methicillin-resistant mecA-positive Staphylococcus fleurettii SFMP02 by agar dilution method; format: functional; conditions: Mammaliicoccus fleurettii; in short: as §1
Staphylococcus vitulinus [33] = assay: Antibacterial activity against mecA-negative Staphylococcus vitulinus SVMN01 (ATCC 51145T) by agar dilution method; format: functional; conditions: Mammaliicoccus vitulinus; in short: as §2

| SMILES | MIC (Staphylococcus vitulinus [1]) [µg/mL] | MIC (Staphylococcus vitulinus [2]) [µg/mL] | MIC (Mammaliicoccus lentus) [µg/mL] | MIC [3] [µg/mL] | MIC (Staphylococcus vitulinus [4]) [µg/mL] | MIC [5] [µg/mL] | MIC [6] [µg/mL] | MIC (Staphylococcus vitulinus [7]) [µg/mL] | MIC (Staphylococcus vitulinus [8]) [µg/mL] | MIC [9] [µg/mL] | MIC (Staphylococcus vitulinus [10]) [µg/mL] | MIC (Staphylococcus vitulinus [11]) [µg/mL] | MIC (Staphylococcus vitulinus [12]) [µg/mL] | MIC (Staphylococcus vitulinus [13]) [µg/mL] | MIC (Staphylococcus vitulinus [14]) [µg/mL] | MIC (Staphylococcus vitulinus [15]) [µg/mL] | MIC [16] [µg/mL] | MIC (Staphylococcus vitulinus [17]) [µg/mL] | MIC [18] [µg/mL] | MIC (Staphylococcus vitulinus [19]) [µg/mL] | also measured |
| --- | --- | --- | --- | --- | --- | --- | --- | --- | --- | --- | --- | --- | --- | --- | --- | --- | --- | --- | --- | --- | --- |
| CO/N=C(\C(=O)N[C@@H]1C(=O)N2C(C(=O)O)=C(CSc3nc(=O)c(O)nn3C)CS[C@H]12)c1csc(N)n1 [CEFTRIAXONE] | 2 (≈ 3.61 µM) | 1 (≈ 1.8 µM) | 2 (≈ 3.61 µM) | 8 (≈ 14.4 µM) | 4 (≈ 7.21 µM) | 64 (≈ 115 µM) | 32 (≈ 57.7 µM) | 1 (≈ 1.8 µM) | 1 (≈ 1.8 µM) | 4 (≈ 7.21 µM) | 0.25 (≈ 0.451 µM) | 2 (≈ 3.61 µM) | 1 (≈ 1.8 µM) | 2 (≈ 3.61 µM) | 4 (≈ 7.21 µM) | 2 (≈ 3.61 µM) | 8 (≈ 14.4 µM) | 4 (≈ 7.21 µM) | 8 (≈ 14.4 µM) | 2 (≈ 3.61 µM) | MIC [20]: 64 µg/mL (≈ 115 µM); MIC (Staphylococcus vitulinus [21]): 4 µg/mL (≈ 7.21 µM); MIC (Staphylococcus vitulinus [22]): 2 µg/mL (≈ 3.61 µM); MIC (Staphylococcus vitulinus [23]): 1 µg/mL (≈ 1.8 µM); MIC [24]: 16 µg/mL (≈ 28.9 µM); MIC (Staphylococcus vitulinus [25]): 4 µg/mL (≈ 7.21 µM); MIC (Staphylococcus vitulinus [26]): 2 µg/mL (≈ 3.61 µM); MIC [27]: 16 µg/mL (≈ 28.9 µM); MIC (Staphylococcus vitulinus [28]): 4 µg/mL (≈ 7.21 µM); MIC [29]: 4 µg/mL (≈ 7.21 µM); MIC [30]: 8 µg/mL (≈ 14.4 µM); MIC [31]: 8 µg/mL (≈ 14.4 µM); MIC [32]: 16 µg/mL (≈ 28.9 µM); MIC (Staphylococcus vitulinus [33]): 8 µg/mL (≈ 14.4 µM) |
| Cc1onc(-c2ccccc2)c1C(=O)N[C@@H]1C(=O)N2[C@@H]1SC(C)(C)[C@@H]2C(=O)O [OXACILLIN] | 0.5 (≈ 1.25 µM) | 0.5 (≈ 1.25 µM) | 0.5 (≈ 1.25 µM) | 0.5 (≈ 1.25 µM) | 0.5 (≈ 1.25 µM) | 128 (≈ 319 µM) | 64 (≈ 159 µM) | 0.5 (≈ 1.25 µM) | 0.5 (≈ 1.25 µM) | 0.5 (≈ 1.25 µM) | 0.5 (≈ 1.25 µM) | 0.5 (≈ 1.25 µM) | 0.25 (≈ 0.623 µM) | 0.5 (≈ 1.25 µM) | 0.5 (≈ 1.25 µM) | 0.5 (≈ 1.25 µM) | 1 (≈ 2.49 µM) | 0.5 (≈ 1.25 µM) | 0.5 (≈ 1.25 µM) | 0.5 (≈ 1.25 µM) | MIC [20]: 128 µg/mL (≈ 319 µM); MIC (Staphylococcus vitulinus [21]): 0.5 µg/mL (≈ 1.25 µM); MIC (Staphylococcus vitulinus [22]): 0.5 µg/mL (≈ 1.25 µM); MIC (Staphylococcus vitulinus [23]): 0.5 µg/mL (≈ 1.25 µM); MIC [24]: 64 µg/mL (≈ 159 µM); MIC (Staphylococcus vitulinus [25]): 0.5 µg/mL (≈ 1.25 µM); MIC (Staphylococcus vitulinus [26]): 0.5 µg/mL (≈ 1.25 µM); MIC [27]: 64 µg/mL (≈ 159 µM); MIC (Staphylococcus vitulinus [28]): 0.5 µg/mL (≈ 1.25 µM); MIC [29]: 0.5 µg/mL (≈ 1.25 µM); MIC [30]: 32 µg/mL (≈ 79.7 µM); MIC [31]: 8 µg/mL (≈ 19.9 µM); MIC [32]: 8 µg/mL (≈ 19.9 µM); MIC (Staphylococcus vitulinus [33]): 0.5 µg/mL (≈ 1.25 µM) |
| CO/N=C(\C(=O)N[C@@H]1C(=O)N2C(C(=O)O)=CCS[C@H]12)c1csc(N)n1 [CEFTIZOXIME] | 0.5 (≈ 1.3 µM) | 0.25 (≈ 0.652 µM) | 1 (≈ 2.61 µM) | 2 (≈ 5.22 µM) | 1 (≈ 2.61 µM) | 128 (≈ 334 µM) | 32 (≈ 83.5 µM) | 0.25 (≈ 0.652 µM) | 0.25 (≈ 0.652 µM) | 2 (≈ 5.22 µM) | 0.25 (≈ 0.652 µM) | 0.5 (≈ 1.3 µM) | 0.5 (≈ 1.3 µM) | 0.5 (≈ 1.3 µM) | 0.5 (≈ 1.3 µM) | 0.5 (≈ 1.3 µM) | 2 (≈ 5.22 µM) | 0.5 (≈ 1.3 µM) | 2 (≈ 5.22 µM) | 0.5 (≈ 1.3 µM) | MIC [20]: 64 µg/mL (≈ 167 µM); MIC (Staphylococcus vitulinus [21]): 1 µg/mL (≈ 2.61 µM); MIC (Staphylococcus vitulinus [22]): 0.5 µg/mL (≈ 1.3 µM); MIC (Staphylococcus vitulinus [23]): 0.5 µg/mL (≈ 1.3 µM); MIC [24]: 32 µg/mL (≈ 83.5 µM); MIC (Staphylococcus vitulinus [25]): 1 µg/mL (≈ 2.61 µM); MIC (Staphylococcus vitulinus [26]): 0.5 µg/mL (≈ 1.3 µM); MIC [27]: 32 µg/mL (≈ 83.5 µM); MIC (Staphylococcus vitulinus [28]): 0.5 µg/mL (≈ 1.3 µM); MIC [29]: 2 µg/mL (≈ 5.22 µM); MIC [30]: 4 µg/mL (≈ 10.4 µM); MIC [31]: 4 µg/mL (≈ 10.4 µM); MIC [32]: 32 µg/mL (≈ 83.5 µM); MIC (Staphylococcus vitulinus [33]): 4 µg/mL (≈ 10.4 µM) |
